Here are results for five compounds from ChEMBL document CHEMBL1126568, “Nucleosides and nucleotides. 122. 2'-C-cyano-2'-deoxy-1-beta-D-arabinofuranosylcytosine and its derivatives. A new class of nucleoside with a broad antitumor spectrum” (J Med Chem, 1993).

One assay relates to MCF7. Put plainly: Tested in vitro against MCF-7 human breast adenocarcinoma. Format: functional, cell-based. In outline: (§1)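 MTT growth assay: 2 × 10³ cells/well exposed to compound or left untreated for 72 h. MTT then added for 4 h more; formazan dissolved in DMSO and OD read at 540 nm. % inhibition = [1 − OD sample/OD control] × 100. IC₅₀ (μM) is the concentration giving 50% growth inhibition. Single-concentration inhibition measured at 100 μg/mL.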

The next assay concerns COLO 320. Put plainly: Tested in vitro against colo-320 human colon adenocarcinoma. The assay is classed as functional, cell-based. The following applies: COLO 320, Colon. In outline: as §1
A further assay has as its system PC-8. Put plainly: Tested in vitro against PC-8 human lung adenocarcinoma. The assay is classed as functional, cell-based. Summed up: as §1
For the next assay, the system named is A-375. As to the kind of experiment: Tested in vitro against A-375 cell line human melanoma. The assay is classed as functional, cell-based. In outline: as §1
The test system of the next assay is QG-95. Put plainly: Tested in vitro against QG-95 human squamous cell carcinoma. The assay is classed as functional, cell-based. Summed up: as §1
The subject of the next assay is ST-KM-1. As to the kind of experiment: Tested in vitro against ST-KM human stomach adenocarcinoma. Format: functional, cell-based. The note with it: ST-KM-1, Stomach. Summed up:
as §1

A further assay concerns PC-13. Put plainly: Tested in vitro against PC-13 human lung large cell carcinoma. The assay is classed as functional, cell-based. Summed up: as §1
A further assay has as its system KKLS. As to the kind of experiment: Tested in vitro against KKLS human stomach adenocarcinoma. Format: functional, cell-based. In outline:
as §1

A further assay deals with MKN-45. Put plainly: Tested in vitro against MKN-45 human stomach adenocarcinoma. The assay is classed as functional, cell-based. The following applies: MKN-45, Stomach. Summed up: as §1
The subject of the next assay is HT-1080. Put plainly: Tested in vitro against HT1080 cell line human fibrosarcoma. The assay is classed as functional, cell-based. In outline:
as §1

For a further assay, the system named is OST. As to the kind of experiment: Tested in vitro against OST human osteosarcoma. The assay is classed as functional, cell-based. Summed up: as §1
For assay [1], the system named is L1210. Put plainly: Tested in vitro inhibitory activity against murine leukemia L1210. The assay is classed as functional, cell-based. The following applies: Mus musculus. Summed up: as §1
Another assay concerns PC-9. Put plainly: Tested in vitro against PC-9 human lung adenocarcinoma. Format: functional, cell-based. Summed up:
as §1

The subject of another assay is HOS-TE85. Put plainly: Tested in vitro against MNNG/HOS cell line human osteosarcoma. The assay is classed as functional, cell-based. In outline: as §1
A short description of assay [2]: Percent inhibition against human oral epidermoid carcinoma KB cells at 100 ug/mL. The assay is classed as functional. Summed up: as §1
For a further assay, the system named is SW48. Put plainly: Tested in vitro against SW-48 human colon adenocarcinoma. The assay is classed as functional, cell-based. In outline: as §1
Assay [3] relates to KATO III stomach cancer cell line. As to the kind of experiment: Tested in vitro against KATO-III human stomach adenocarcinoma. Format: functional, cell-based. Summed up:
as §1

In assay [4] the test system is L1210. As to the kind of experiment: Percent inhibition against murine leukemia L1210 at 100 ug/mL. The assay is classed as functional. The following applies: Mus musculus. In outline:
as §1

Assay [5] in a line: Tested in vitro inhibitory activity against human oral epidermoid carcinoma KB cells. Format: functional, cell-based. In outline: as §1
The test system of assay [6] is Mus musculus. As to the kind of experiment: Weight change in M5076 mouse reticulum cell sarcoma after administration at 62.5 mg/kg orally. Format: functional. The note with it: route oral. Summed up:
(§2)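 Female BDF₁ mice with subcutaneous axillary M5076 (10⁶ cells), oral dosing on days 1, 4, 7, 10, 13 and 16 in saline or 5% DMA/0.5% CMC. Body weight change (g) = mean weight on day 20 minus mean weight on day 1.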

Assay [7] has as its system Mus musculus. Put plainly: Percent inhibition against M5076 mouse reticulum cell sarcoma after administration at 750 mg/kg orally on day 20. Format: functional. The note with it: M5076, 480 h, route oral. Summed up: (§3)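 M5076 cells (10⁶ viable, counted by Trypan blue exclusion) implanted subcutaneously into the axillary region of female BDF₁ mice. Drug given orally on days 1, 4, 7, 10, 13 and 16 after inoculation, in saline or in 5% dimethylacetamide/0.5% carboxymethyl cellulose. Six mice per group (three at 400 mg/kg); untreated controls, nine mice. Tumor volume = 0.5 × length × width²; inhibition (%) = (1 − Vt/Vc) × 100 on day 20.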

Assay [8] has as its system Mus musculus. Put plainly: Percent inhibition against M5076 mouse reticulum cell sarcoma after administration at 500 mg/kg orally on day 20. The assay is classed as functional. The note with it: M5076, 480 h, route oral. Summed up:
as §3

Assay [9] deals with Mus musculus. As to the kind of experiment: Percent inhibition against M5076 mouse reticulum cell sarcoma after administration at 125 mg/kg orally on day 20. Format: functional. The note with it: M5076, 480 h, route oral. In outline: as §3
Assay [10] has as its system Mus musculus. Put plainly: Weight change in M5076 mouse reticulum cell sarcoma after administration at 250 mg/kg orally. The following applies: route oral. The assay is classed as functional. In outline: as §2
Assay [11] deals with Mus musculus. As to the kind of experiment: Tested for 60-day survivors after administration at 62.5 mg/kg orally in M5076 mouse reticulum cell sarcoma. The assay is classed as functional. The note with it: route oral. In outline:
(§4)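 Female BD2F1 mice were implanted s.c. with 1 × 10^6 M5076 cells and dosed orally on days 1, 4, 7, 10, 13 and 16. Vehicle was saline or 5% DMA in 0.5% CMC. Groups had six mice (three at 400 mg/kg), with nine untreated controls. The number of mice alive at 60 days was counted.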

The test system of assay [12] is Mus musculus. Put plainly: Percent inhibition against M5076 mouse reticulum cell sarcoma after administration at 62.5 mg/kg orally on day 20. The note with it: M5076, 480 h, route oral. Format: functional. Summed up: as §3
The subject of assay [13] is Mus musculus. As to the kind of experiment: Tested for 60-day survivors after administration at 250 mg/kg orally in M5076 mouse reticulum cell sarcoma. The note with it: route oral. The assay is classed as functional. In outline:
as §4

Assay [14] concerns Mus musculus. Put plainly: Weight change in M5076 mouse reticulum cell sarcoma after administration at 500 mg/kg orally. The following applies: route oral. Format: functional. In outline: as §2
The subject of assay [15] is Mus musculus. Put plainly: Percent treated was determined after administration at 62.5 mg/kg orally. Format: functional. The following applies: route oral. In outline: (§5)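 Female BDF₁ mice bearing subcutaneous M5076 (10⁶ cells, axillary). Oral dosing in saline or 5% DMA/0.5% CMC on days 1, 4, 7, 10, 13 and 16. Groups of six (three at 400 mg/kg), nine untreated controls. T/C (%) = median survival day of treated/median survival day of untreated controls × 100; 60-day survivors also recorded.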

In assay [16] the test system is Mus musculus. Put plainly: Percent treated was determined after administration at 500 mg/kg orally. Format: functional. The note with it: route oral. In outline: as §5
The test system of assay [17] is Mus musculus. Put plainly: Tested for 60-day survivors after administration at 125 mg/kg orally in M5076 mouse reticulum cell sarcoma. The assay is classed as functional. The following applies: route oral. Summed up:
as §4

Assay [18] has as its system Mus musculus. Put plainly: Weight change in M5076 mouse reticulum cell sarcoma after administration at 750 mg/kg orally. The assay is classed as functional. The following applies: route oral. In outline:
as §2

Assay [19] deals with Mus musculus. Put plainly: Percent treated was determined after administration at 750 mg/kg orally. The assay is classed as functional. The following applies: route oral. In outline:
as §5

The test system of assay [20] is Mus musculus. Put plainly: Tested for 60-day survivors after administration at 500 mg/kg orally in M5076 mouse reticulum cell sarcoma. Format: functional. The note with it: route oral. Summed up:
as §4

Assay [21] concerns Mus musculus. As to the kind of experiment: Percent treated was determined after administration at 250 mg/kg orally. Format: functional. The following applies: route oral. Summed up: as §5
For assay [22], the system named is Mus musculus. As to the kind of experiment: Weight change in M5076 mouse reticulum cell sarcoma after administration at 125 mg/kg orally. Format: functional. The following applies: route oral. Summed up: as §2
For assay [23], the system named is Mus musculus. Put plainly: Tested for 60-day survivors after administration at 750 mg/kg orally in M5076 mouse reticulum cell sarcoma. The following applies: route oral. The assay is classed as functional. In outline:
as §4

In assay [24] the test system is Mus musculus. Put plainly: Percent treated was determined after administration at 125 mg/kg orally. Format: functional. The following applies: route oral. In outline:
as §5

Assay [25] concerns Mus musculus. Put plainly: Percent inhibition against M5076 mouse reticulum cell sarcoma after administration at 250 mg/kg orally on day 20. The assay is classed as functional. The following applies: M5076, 480 h, route oral. Summed up:
as §3

As a reminder, the IC50 is the concentration that inhibits the measured activity by half. High values mean a need for much substance, low ones inhibition by little substance. By inhibition is commonly meant the drop in the measured response relative to a control, in per cent. What is called inhibition in vivo is the relative decrease from the control value, in per cent. Read a high inhibition in vivo as a response far below the control. As a reminder, the T/C is the ratio of treated to control.

As to `N#CC1=C[C@@H](CO)O[C@H]1n1ccc(N)nc1=O`, the IC50 was 299 µM with MCF7; 150 µM with COLO 320; greater than 430 µM in the assay with PC-8; 145 µM in the assay with A-375; 427 µM in the assay with QG-95; 350 µM in the assay with ST-KM-1. In addition, the IC50 in the assay on PC-13 is 363 µM; in the assay with KKLS it was greater than 430 µM; in the assay on MKN-45, 376 µM; in the assay with HT-1080, 248 µM; with OST, 235 µM; with L1210 [1], 261 µM. For the same compound, the IC50 in the assay with PC-9 is greater than 430 µM; in the assay with HOS-TE85, 205 µM; with SW48 it was 273 µM; in assay [3], 31.6 µM. In addition, the inhibition at 100 µg/mL in assay [2] stood at 46.8%.
Take `Cc1cn([C@@H]2O[C@H](CO)C(O)[C@@H]2C#N)c(=O)[nH]c1=O` (stereo not given in full): the inhibition at 100 µg/mL in assay [2] was -6%; with L1210 [4], 6.7%.
For the compound `Nc1ccn([C@@H]2O[C@H](CO)[C@@H](O)[C@@H]2O)c(=O)n1` [CYTARABINE], the IC50 in the assay on MCF7 was 0.62 µM; in the assay with COLO 320, 0.04 µM; in the assay on PC-8 it was 1.1 µM; with A-375, greater than 410 µM; in the assay with QG-95, greater than 410 µM; in the assay with ST-KM-1, greater than 410 µM. The IC50 in the assay with PC-13 is greater than 410 µM; in [5], 2.3 µM; with KKLS, greater than 410 µM; with MKN-45, 57.6 µM; in the assay on OST it was greater than 410 µM; in the assay on L1210 [1], 0.05 µM. In addition, the IC50 (in the assay with SW48; in assay [3]) was greater than 410 µM throughout.
Take `CC(=O)Nc1ccn([C@@H]2O[C@H](CO)C=C2C#N)c(=O)n1`: the IC50 in assay [5] amounted to 97.8 µM; with L1210 [1] it was 68.8 µM.
On to `C[C@H]1O[C@@H](n2cc(F)c(=O)[nH]c2=O)[C@H](O)[C@@H]1O` [DOXIFLURIDINE], for which the Weight change worked out at 2.8 g in the assay with Mus musculus [6]; 2 g in the assay with Mus musculus [10]; 2.5 g with Mus musculus [14]; 0.8 g in the assay with Mus musculus [18]; 1.8 g with Mus musculus [22]. The compound further yielded an inhibition in vivo at 750 mg/kg in the assay with Mus musculus [7] of 50%. For the same compound, the inhibition in vivo at 500 mg/kg in the assay with Mus musculus [8] was 19%. The same compound had an inhibition in vivo at 125 mg/kg with Mus musculus [9] of 18%. Further, the Survivors with Mus musculus [11], with Mus musculus [13], with Mus musculus [17], in the assay on Mus musculus [20] and in the assay with Mus musculus [23] was 0 each time. In the assay with Mus musculus [12], this compound gave an inhibition in vivo at 62.5 mg/kg of 8%. In addition, the T/C in the assay with Mus musculus [15] is given as 88%; in the assay on Mus musculus [16], 104%; in the assay with Mus musculus [19], 92%; in the assay with Mus musculus [21], 86%; with Mus musculus [24] it was 98%. In the assay on Mus musculus [25], the inhibition in vivo at 250 mg/kg is 15%.
